Screening results: PubChem, Sanford-Burnham Center for Chemical Genomics
Jurkat NFkB inh – inhibitors of induced NF-kB luciferase reporter, primary screen, TCR NF-kB activation inhibitor project, cell-based, luminescence, uHTS; Jurkat, PMA/ionomycin-induced NF-kB luciferase reporter; inhibition, % at 4 µM; 330,000 compounds, 0.53% hits; AID 435003, 2010; in the data active = inhibition above about 50%
Gli-Sufu block – Gli-Sufu pathway antagonists, primary screen, luciferase luminescence, Sufu-KO-LIGHT cells, uHTS; Sufu-KO-LIGHT fibroblasts, Gli luciferase reporter luminescence; inhibition, % at 5 µM; 340,000 compounds, 0.74% hits; AID 588413, 2011;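 active = inhibition above about 55%, limit read from the data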;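 note: 0% = DMSO-treated cells and 100% = wells with medium but no cells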
697 NFkB inh – inhibitors of PMA/ionomycin-induced NF-kB reporter, 697 cells, primary screen, B-cell NF-kB inhibitor project, cell-based, luminescence, uHTS; 697 B-cell NF-kB luciferase reporter, 16 h; inhibition, % at 4 µM; 330,000 compounds, 0.33% hits; AID 435022, 2010; in the data active = inhibition above about 35%
Lipid droplet – inhibitors of hepatocyte lipid droplet formation, primary screen, imaging, high-throughput imaging, BODIPY stain; 240,000 compounds, 0.4% hits; inhibition, % at 6.5 µM; AML12 mouse hepatocytes, oleate lipid droplets; AID 1656, 2009;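 active = lipid droplet intensity inhibited by at least 50%, with more than 500 cells counted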
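System: AML12 hepatocytes (mouse). Probe or stimulus: oleic acid at 100 µM to induce lipid droplet formation. Times: overnight treatment with compound plus oleate. Detection: Image-based BODIPY and DAPI two-channel analysis. Evaluation: percent inhibition of filter-corrected integrated lipid droplet intensity per well.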
TAG inh – inhibitors of triacylglycerol accumulation, primary screen, cell-based, uHTS, fluorescence, H9c2; H9c2 cells, Nile Red lipid (TAG) fluorescence; cells loaded with 200 µM oleic acid; inhibition, % at 12.5 µM; 230,000 compounds, 0.66% hits;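 active = pattern-corrected inhibition of lipid staining of at least 50% with the nuclear-stain viability signal not falling by more than 50%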;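 note: 0% = DMSO wells and 100% = triacsin C control wells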
hiPSC survival – enhancers of single-cell hiPSC survival, primary screen, ATPlite luminescence; 360,000 compounds, 0.044% hits; AID 602274, 2012; survival enhancement, % at 20 µM; 100% = ROCK inhibitor wells, 0% = DMSO; in the data active = survival enhancement above about 18%;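 note: cells exposed to compounds for 16 hours before the ATP read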
Jurkat NFkB conf – PMA/ionomycin-induced NF-kB reporter inhibitors, Jurkat retest, confirmation, T-cell NF-kB inhibitor project, cell-based, luminescence, single concentration | 2,700 compounds, 27% hits | inhibition, % at 4 µM | AID 435020, 2010 | Jurkat NF-kB luciferase, 16 h | shares compounds with Jurkat NFkB inh;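 active = inhibition reaching about 45% at 4 µM in either replicate, limit read from the data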;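 note: plate controls were PMA/ionomycin stimulated DMSO wells for no effect and unstimulated DMSO wells for full effect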
697 NFkB conf – PMA/ionomycin-induced NF-kB reporter inhibitors, 697 retest, confirmation, B-cell NF-kB inhibitor project, cell-based, luminescence, single concentration; shares compounds with 697 NFkB inh; 697 B-cell NF-kB luciferase, 16 h; inhibition, % at 4 µM; 2,000 compounds, 35% hits; AID 449746, 2010; in the data active = inhibition mostly above about 28%, no sharp cut-off; inactive = mostly below about 22%
Active calls of the source: *; i = inactive; . = no result given. Compounds with a hit are over-represented: about 1.8% of the library has one in this group of screens.

SMILES	Jurkat NFkB inh	Gli-Sufu block	697 NFkB inh	Lipid droplet	TAG inh	hiPSC survival	Jurkat NFkB conf	697 NFkB conf
O=C(O)c1ccc2c(c1)N(Cc1ccccc1)C(=O)c1ccccc1S2	1.5	8.8	5.2	-11.3	1.4	0.3	.	.
CCN(C(=O)CN1C(=O)S/C(=C\C=C\c2ccccc2)C1=O)C1CCS(=O)(=O)C1 (stereo unspecified)	-3.0	-27.9	-63.7	-18.2	.	-0.5	.	.
CCNC(=S)N1CCN(c2ccc([N+](=O)[O-])cc2)CC1	0.4	2.1	2.9	.	-23.0	-2.3	.	.
CC1=C(C(N)=O)C(c2ccccn2)n2nc(SCc3ccccc3Cl)nc2N1 (stereo unspecified)	-15.0	2.5	-34.0	.	20.6	4.5	.	.
Cc1ccc(CNc2nc3ccccc3s2)s1	-108.3	-95.0	-265.3	-2.7	-40.6	-3.0	.	-292.8
CC1CCCC(NC(=O)CN2C(=O)c3cccnc3Oc3ccc(Cl)cc32)C1C (stereo unspecified)	11.3	9.3	-35.8	-2.0	.	0.2	.	.
Cc1ccc(Nc2nc(-c3ccccc3)cs2)nc1	-247.9	-100.2	i	.	23.6	-0.7	-151.2	-271.2
COC(=O)c1ccc(NC(=O)C(=O)c2c[nH]c3ccccc23)cc1	-35.0	-29.1	-39.3	-12.7	.	-0.3	.	.
COc1cccc2c1C(CO)N1C(C#N)C3CC(C(=O)O)C(C1C2)N3C (stereo unspecified)	97.2*	-20.4	103.7*	-23.8	.	-4.0	96.4*	102.2*
COc1ccc2cc(-c3ccsc3)ncc2c1	-150.6	-76.2	-156.5	.	13.4	-2.3	-92.2	.
CCOC(=O)CNC(=S)n1ncnc1N	-4.1	3.9	20.5	-11.6	-6.3	-0.9	.	.
Cc1cc(C(=O)COC(=O)c2cccnc2Cl)c(C)n1-c1c(C)n(C)n(-c2ccccc2)c1=O	-9.0	-7.4	18.3	14.2	.	4.0	.	.
COc1ccccc1NS(=O)(=O)c1cc(NC(=O)c2sccc2C)ccc1N1CCOCC1	12.4	15.0	8.6	-6.5	15.7	0.2	.	.
CCN1/C(=C/C(C)=C/c2sc3ccccc3[n+]2CC)Sc2ccccc21	93.2*	90.3*	49.3*	-82.1	104.0	-2.1	78.5*	7.3
CCCCCCn1c2c(c(=N)c3c1CCC3)CCC2	64.6*	89.2*	104.3*	-100.1	.	-3.0	69.3*	33.9*
CCCCCCCCCn1c2c(c(=N)c3c1CCC3)CCC2	90.9*	93.9*	93.5*	-120.9	-52.8	-1.2	73.5*	-22.3
NS(=O)(=O)c1ccc(N=Nc2ccc(O)c3ncccc23)cc1	14.3	49.0	-388.0	1.5	.	-0.5	.	-255.2
O=C(NCCO)C(O)C(O)C(=O)NCCO (stereo unspecified)	8.1	-1.2	3.8	-4.5	-6.3	-1.7	.	.
Cc1ccnc(NC(=O)Nc2ccc(F)cc2)c1	-162.9	13.7	-289.4	13.8	.	-1.9	-91.0	-141.8
CCn1c(C)[n+](Cc2ccccc2)c2ccc(C(=O)OC)cc21	6.9	5.9	18.1	-1.9	8.4	-0.6	.	.
CN(CCO)c1ncnc2c1sc1nc(N3CCOCC3)c3c(c12)CCC3	-9.7	-1.0	23.7	3.9	30.4	-0.3	.	.
Cc1ccccc1C(=O)NCC(c1ccco1)N1CCc2ccccc2C1 (stereo unspecified)	-7.8	-1.7	-13.5	.	-5.1	0.7	.	.
COc1ccc(/C=N/NC(=O)c2ccc(O)cc2O)cc1CSc1ccccn1	-5.9	-4.3	13.7	18.2	.	0.5	.	.
COC(=O)c1cn[nH]c1NC(=S)Nc1ccc(C)cc1Cl	-205.2	-49.2	-413.0	.	.	-2.5	-142.8	-232.6
